Assay [1] concerns MM1.S. Description: Cytotoxicity against human MM1S cells after 48 hrs by MTT assay. The assay is classed as functional, cell-based. In outline: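 MM1.S myeloma cells (DEPTOR-over-expressing) in 48 h MTT: 1–2 × 10^4 cells per well, graded compound concentrations, formazan at 570 nm. Quadruplicate wells; survival as % of DMSO control; IC50 derived from the concentration range.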
A general note: Tetrazolium dyes change colour on reduction, which living cells bring about.

Assay [2] has as its system RPMI-8226. Description: Cytotoxicity against human RPMI8226 cells after 48 hrs by MTT assay. In kind it is functional, cell-based. The conditions noted are these: RPMI-8226, 48 h. The method, boiled down:
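MTT in RPMI-8226 cells: 1–2 × 10^4 cells per well in complete medium, exposed 48 h to a range of compound concentrations. MTT reduction to formazan read at 570 nm. Quadruplicate wells per group; OD given as % of DMSO-only control set at 100%. IC50 taken from the concentration series.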

A value given as a limit tells only on which side of the number the result lay.

Turning to `CC(C)(C)NN=C1C(Cl)=C(Cl)C(Cl)=C1Cl`, the IC50 (as a rule, the concentration that gives 50% inhibition) in assay [1] was more than 3000 nM; in assay [2], 3000 to 5000 nM. On to `C#CC(C)(C)OC(=O)NN=C1C(Cl)=C(Cl)C(Cl)=C1Cl`, for which the IC50 in assay [2] was more than 5000 nM.

Consider `Fc1ccccc1NN=C1C(Cl)=C(Cl)C(Cl)=C1Cl`, for which the IC50 in assay [1] and in assay [2] was more than 3000 nM each time. With `Fc1cccc(NN=C2C(Cl)=C(Cl)C(Cl)=C2Cl)c1`, the IC50 in assay [1] was 1500 nM; in assay [2] it was 500 to 600 nM.

Consider `CN(C)N=C1C(Cl)=C(Cl)C(Cl)=C1Cl`, for which the figures for the IC50 in assay [1] and in assay [2] were more than 3000 nM and 1300 to 3000 nM, respectively. In the case of `ON=C1C(Cl)=C(Cl)C(Cl)=C1Cl`, the concentration for half-maximal inhibition (IC50) in assay [2] is more than 5000 nM. As for `ClC1=C(Cl)C(Cl)=C(Cl)C1=NNc1ccccc1`, the figures for the IC50 in assay [1] and in assay [2] were 2000 nM and 600 to 700 nM, respectively. As to `ClC1=C(Cl)C(Cl)=C(Cl)C1=NNc1cc(Cl)cc(Cl)c1`, the IC50 is 2000 nM in assay [1] and 800 nM in assay [2].

Take `Fc1cccc(NN=C2c3ccccc3-c3ccccc32)c1`: the IC50 in assay [1] and in assay [2] was more than 5000 nM each time. Take `Cc1ccc(C(=O)N(N=C2C(Cl)=C(Cl)C(Cl)=C2Cl)C(=O)c2ccc(C)cc2)cc1`: the IC50 in assay [1] and in assay [2] was 500 nM in each case. `COc1cccc(NN=C2C(Cl)=C(Cl)C(Cl)=C2Cl)c1`: the IC50 in assay [1] and in assay [2] was more than 3000 nM throughout. For `NN=c1c2ccccc2oc2ccccc12`, the IC50 in assay [1] and in assay [2] was more than 5000 nM throughout. `COC1(OC)C(Cl)=C(Cl)C(Cl)=C1Cl` showed an IC50 in assay [2] of more than 5000 nM. For the molecule `C#CCOC(=O)NN=C1C(Cl)=C(Cl)C(Cl)=C1Cl`, the IC50 in assay [2] came to 800 nM. With `Cc1cccc(NN=C2C(Cl)=C(Cl)C(Cl)=C2Cl)c1`, the values for the IC50 in assay [1] and in assay [2] were more than 3000 nM and 2000 nM, respectively. Consider `NN=C1c2ccccc2-c2ccccc21`, for which the IC50 in assay [2] is more than 5000 nM. As to `NN=C(c1ccccc1)c1ccccc1`, the IC50 in assay [1] and in assay [2] was more than 5000 nM each time. As for `CC(=O)NN=C1C(Cl)=C(Cl)C(Cl)=C1Cl`, the IC50 in assay [2] was determined as 1000 nM. Take `ClC1=C(Cl)C(Cl)=C(Cl)C1=NN(c1ccccc1)c1ccccc1`: the IC50 in assay [1] and in assay [2] was more than 3000 nM each time. Regarding `ClC1=C(Cl)C(Cl)=C(Cl)C1=NNC1CCCCC1`, the figures for the IC50 in assay [1] and in assay [2] were more than 3000 nM and 3000 to 5000 nM, respectively. Turning to `CC(C)(C)OC(=O)NN=C1c2ccccc2-c2ccccc21`, the IC50 in assay [1] and in assay [2] was more than 5000 nM each time. As to `O=C(c1ccccc1)N(N=C1C(Cl)=C(Cl)C(Cl)=C1Cl)C(=O)c1ccccc1`, the IC50 stood at 2000 nM in assay [1] and 800 nM in assay [2].

These data come from ChEMBL document CHEMBL4043223, “Structure-activity relationship study of small molecule inhibitors of the DEPTOR-mTOR interaction” (Bioorg Med Chem Lett, 2017).
